# Sampled rows, rich in hits. Any-hit rate of the full collection: about 2.1%.
# GSK3 alpha inh: blockers of GSK3A enzyme activity – biochemical, luminescence, cell-free homogeneous, HTS, primary screen; Glycogen synthase kinase-3 alpha (Homo sapiens), P49840; GSK-3 alpha kinase, ADP-Glo luminescence, 60 min; inhibition, % at 10 µM; 0.1% of 320,000 active;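 active = more than half of replicates show inhibition above 20%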;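 note: GST-tagged GSK-3 alpha with peptide substrate and 25 µM ATP; 0% = DMSO neutral wells and 100% = GW8510 positive control wells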
# MEKK3 PB1 HTS: modulators of MEKK3-MEK5 PB1 binding, primary screen, biochemical, wildtype MEKK3, multiplex bead flow cytometry, Alexa488-MEK5; binding response (% of control), % at 10 µM; bead-based flow cytometry, Alexa488-MEK5 binding to MEKK3; actives lie on both sides; 0 = blocked by unlabeled MEK5, 100 = vehicle; 1.4% of 290,000 active;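 active = binding response more than 3 SD above or below the average of its plate-row segment, actives on both sides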;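 note: Alexa488 bead fluorescence after subtracting the streptavidin-only scavenger bead signal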
# Target sequence (Q99759 whole entry, looked up): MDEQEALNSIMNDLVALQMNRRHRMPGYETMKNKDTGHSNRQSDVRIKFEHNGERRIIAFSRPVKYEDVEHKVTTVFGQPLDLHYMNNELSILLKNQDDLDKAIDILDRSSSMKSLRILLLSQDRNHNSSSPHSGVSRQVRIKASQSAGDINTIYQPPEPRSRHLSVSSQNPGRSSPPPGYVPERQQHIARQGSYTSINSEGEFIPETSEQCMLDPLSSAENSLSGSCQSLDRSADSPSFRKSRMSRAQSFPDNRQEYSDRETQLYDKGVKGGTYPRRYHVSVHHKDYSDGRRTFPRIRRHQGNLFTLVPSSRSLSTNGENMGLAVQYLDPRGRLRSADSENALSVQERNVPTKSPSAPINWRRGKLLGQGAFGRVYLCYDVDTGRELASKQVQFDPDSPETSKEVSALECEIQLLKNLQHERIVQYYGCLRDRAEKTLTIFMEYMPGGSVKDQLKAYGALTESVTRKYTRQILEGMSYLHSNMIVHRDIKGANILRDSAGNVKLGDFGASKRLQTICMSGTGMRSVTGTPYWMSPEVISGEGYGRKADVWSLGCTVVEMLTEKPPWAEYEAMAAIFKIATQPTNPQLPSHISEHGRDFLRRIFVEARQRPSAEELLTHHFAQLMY
# GSK3B inh: human GSK3beta kinase inhibitors, primary screen, biochemical, cell-free homogeneous, HTS; activity score (negative = inhibition), % at 10 µM; GST-GSK3beta kinase, ADP-Glo luminescence, 60 min; hits give low values; 0.038% of 300,000 active; AID 2097, 2009; Glycogen synthase kinase-3 beta (Homo sapiens), P49841;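 active = more than half of replicate wells score below -50%, meaning over 50% inhibition versus plate controls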;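 note: 0% = median DMSO wells and -100% = median GW8510 positive control wells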
#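 Test system – GST-tagged human GSK3beta kinase, cell-free · Incubation – 60 min enzyme reaction, room temperature · Signal – ADP-Glo luminescence · Also added – peptide substrate and ATP at 25 µM · Controls – DMSO neutral wells and GW8510 at 20 µM as positive · Buffer or medium – Tris/MgCl2 kinase buffer · Measure – Luminescence-derived activity versus plate DMSO and GW8510 wells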
# MEKK2mut PB1 HTS: MEK5 binding signal on mutant MEKK2 PB1, primary screen, biochemical, multiplex bead flow cytometry, Alexa488-MEK5. Alexa488-MEK5 binding to MEKK2 mutant. percent response, % at 10 µM. 0.35% of 290,000 active. AID 1530, 2009; in the data active = percent response above about 24%, passing the limit was not always enough
# MEKK2 WT-MEK5: modulators of MEK5 binding to wildtype MEKK2, primary screen, biochemical, multiplex bead flow cytometry, Alexa488-MEK5 | Mitogen-activated protein kinase kinase kinase 2 (Homo sapiens), Q9Y2U5 | Alexa488-MEK5 binding to MEKK2 WT; actives lie on both sides | binding response (% of control), % at 10 µM | 1.1% of 290,000 active; in the data active = binding response below about 67% or above about 130%
# STK33 inh: inhibitors of purified STK33 kinase, primary screen, biochemical, ADP-Glo luminescence, homogeneous, cell-free | Serine/threonine-protein kinase 33 (Homo sapiens), Q9BYT3 | inhibition, % at 10 µM | MBP phosphorylation | 0.073% of 320,000 active | AID 2661, 2010;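 active = inhibition at or above 25%, using the most active replicate where run in duplicate; inactive = inhibition below 25%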
# MEKK2wt confirm: modulators of MEK5 binding to wildtype MEKK2, confirmation, biochemical, single concentration, multiplex bead flow cytometry | shares compounds with MEKK3 PB1 HTS | Alexa488-MEK5 binding to MEKK2 WT; actives lie on both sides | binding response (% of control), % at 10 µM | 2.4% of 5,900 active | AID 1892, 2009; in the data active = binding response below about 16% or above about 210%; inactive = in between
# MEKK2mut-MEK5: mutant MEKK2 PB1-MEK5 binding signal retest – biochemical, single concentration, multiplex bead flow cytometry, confirmation. shares compounds with MEKK3 PB1 HTS. Alexa488-MEK5 binding to MEKK2 mutant. percent response, % at 10 µM. 2% of 5,900 active. AID 1893, 2009; in the data active = percent response mostly above about 71%, no sharp cut-off; inactive = mostly below about 38%;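 note: higher means compound restores mutant binding toward wildtype level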
# MEKK3-MEK5 inh: MEKK3 wild-type PB1 binding to MEK5, inhibitors, confirmation, biochemical, bead multiplex flow cytometry, single concentration, wildtype. shares compounds with MEKK3 PB1 HTS. Alexa488-MEK5 binding to MEKK3; hits give low values. binding response (% of control), % at 10 µM. 1.8% of 5,900 active. AID 1894, 2009;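 active = binding response below 72% of control, or above a set upper limit, though filed actives all read lower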;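 note: 100% = DMSO only wells and 0% = binding blocked by excess unlabeled MEK5; lower values mean stronger disruption of MEK5 binding to MEKK3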
# * = called active by the depositor; . = no result given; [ ] = remark or other dose.
SMILES,GSK3 alpha inh,MEKK3 PB1 HTS,GSK3B inh,MEKK2mut PB1 HTS,MEKK2 WT-MEK5,STK33 inh,MEKK2wt confirm,MEKK2mut-MEK5,MEKK3-MEK5 inh
CCCCCOc1ccc(C(=O)CCC(=O)NC(C)c2ccc(S(N)(=O)=O)cc2)cc1 (stereo not given),-2,.,.,.,.,1,.,.,.
S=C(NC1CCCCC1)N1CCN(Cc2ccccc2)CC1,1,143*,-3,2,105,-2,109,4,104
CCOCCOC(=O)C1=C(C)N(C)C(=O)NC1c1ccccc1Cl (stereo not given),.,1.0*[inhibitor],1,-19,0.0*[inhibitor],-1,104,2,102
CC(C)NCC(O)Cn1c2c(c3ccccc31)CCc1c-2cnn1-c1ccccc1 (stereo not given),4,110,-6,30*,176*,6,149,25,106
CC(=O)c1c(C)[nH]c(C(=O)OCC(=O)Nc2ccc(Cl)c(S(=O)(=O)N(C)C)c2)c1C,-2,38*[inhibitor],4,-32,43*[inhibitor],1,106,10,108
COc1ccc(F)cc1S(=O)(=O)NCc1ccccc1,0,72*[inhibitor],-3,0,93,-1,100,-6,101
O=C(Nc1cccc(-c2cccc(Cl)c2)c1)C1CCN(Cc2ccon2)CC1,0,109,3,17,123,-3,.,.,.
CC1(C)C(=O)C2(CCCCC2)C(=O)OC1c1cccn1-c1ccc([N+](=O)[O-])cc1 (stereo not given),1,133*,1,0,107,-2,103,3,101
COc1ccccc1CCc1nnc(CCC(=O)NCCCOc2cccnc2)o1,-1,100,-2,-2,100,0,.,.,.
CC(C)C(=O)Nc1nnc(SCC(=O)NC2CC2)s1,-2,7.0*[inhibitor],1,-15,11*[inhibitor],-1,100,-4,101
Cn1c(=O)cc(OCCCC(=O)NCc2cccnc2)c2ccccc21,0,48*[inhibitor],4,-16,51,0,100,-3,99
O=c1oc2ccccc2c2c1SC(C(F)(F)F)C2 (stereo not given),2,99,3,3,103,0,.,.,.
O=C(/C=C/c1cccs1)Nc1nncs1,0,99,-4,1,103,2,.,.,.
COc1cc(CNC(C)c2ccccc2)cc(Br)c1OCc1ccccc1 (stereo not given),-3,112,-3,17,192*,-2,164,31,105
COc1ccc(/C=N/NC(=O)c2nc(-c3ccccc3)n(-c3ccccc3)n2)cc1OC,0,151*,5,1,108,-1,102,4,105
COc1ccccc1C(=O)NCC(=O)NNC(=O)C1COc2ccccc2O1 (stereo not given),-4,.,1,.,.,-1,.,.,.
Cc1c(NC(=S)NC(=O)c2cc3ccccc3o2)cccc1C(=O)O,-3,104,0,6,104,0,.,.,.
CC(=O)c1ccc(S(=O)(=O)N2CCCC(N(C)CCc3ccccn3)C2)cc1 (stereo not given),.,105,0,4,106,.,.,.,.
O=C(Nc1ccccc1N1CCOCC1)c1cccnc1,-2,128*,-1,2,112,0,106,0,104
Cn1c(CC(=O)Nc2ccc(Cl)cc2)nnc1SCC(=O)N1CCOCC1,0,99,4,6,104,-2,.,.,.
Cc1cc(Cl)ccc1NC(=S)NCC(C)C,-2,138*,1,0,111,-1,103,8,103
CC1CN(C(=O)CSc2cn(CC(=O)N3CCOCC3)c3ccccc23)CC(C)O1 (stereo not given),0,101,1,2,102,-1,.,.,.
CCCCOc1ccc(CN2CCSCC2)cc1,0,103,-2,-1,106,0,.,.,.
CC1(C)CC[C@]2(C(=O)O)CC[C@]3(C)C(=CC[C@@H]4[C@@]5(C)CC[C@H](O)C(C)(C)[C@@H]5CC[C@]43C)[C@@H]2C1,-3,125,.,1,150*,-1,101,1,101
COc1cc2c(cc1OC)/C(=C/C(=O)N1CCOCC1)NC(C)(C)C2,-4,103,0,8,105,-1,.,.,.
SMILES,GSK3 alpha inh,MEKK3 PB1 HTS,GSK3B inh,MEKK2mut PB1 HTS,MEKK2 WT-MEK5,STK33 inh,MEKK2wt confirm,MEKK2mut-MEK5,MEKK3-MEK5 inh
Cc1ccc2[nH]c(C(=O)N3CCN(c4cccc(Cl)c4)CC3)cc2c1,-1,104,1,1,105,0,.,.,.
CC(C)c1ccc(NC(=O)CSc2ncccc2C(=O)Oc2cccc([N+](=O)[O-])c2)cc1,-1,148*,4,0,106,0,99,-2,97
c1csc(C2Nc3ccccc3-c3nc4ccccc4n32)c1 (stereo not given),1,132*,3,1,106,1,107,9,100
N#C/C(=C\c1ccc(N2CCOCC2)o1)c1ccccc1,-1,99,-5,4,90,0,.,.,.
CC(C)C[C@H](NC(=O)N1c2ccccc2NC(=O)[C@@H]1C(C)C)C(=O)N1CCC[C@@H]1C(=O)O,0,98,-3,-2,97,-1,.,.,.
COCCN1CCC(CNCc2cn[nH]c2-c2ccc(C)c(C)c2)C1 (stereo not given),4,100,-2,31,161*,1,159,43,114
CN(C)CCCN(C(=O)c1sc2ccccc2c1Cl)c1nc2ccc(F)cc2s1,4,111,-2,5,143*,0,179,36,105
O=C(O)c1cc(S(=O)(=O)N2CC=C(c3ccccc3)CC2)ccc1O,-3,.,.,.,.,-2,.,.,.
C=CCOc1nc2c(c(=O)n(C)c(=O)n2C)n1Cc1c(Cl)cccc1Cl,-2,81*[inhibitor],3,-6,89,-1,100,-4,104
